Experimental data: ChEMBL document CHEMBL1155278, “3,4-Diaryl-isoxazoles and -imidazoles as potent dual inhibitors of p38alpha mitogen activated protein kinase and casein kinase 1delta” (J Med Chem, 2009)

Tests used:
[1] = target: Protein kinase C alpha type (Homo sapiens) (UniProt P17252); test: Inhibition of PKCalpha assessed as residual activity at 0.1 uM by Cherenkov counting relative to control in presence of 20 uM ATP
How it was run: (§1)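 Single-concentration screen at 0.1 μM in a 76-kinase panel. ATP for each kinase was set near its Km for ATP. Residual activity is given as a percentage of control assays without compound, mean of n = 3 ± SD.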

[2] = target: Serine/threonine-protein kinase 26 (Homo sapiens) (UniProt Q9P289); test: Inhibition of MST4 assessed as residual activity at 0.1 uM by Cherenkov counting relative to control in presence of 20 uM ATP
How it was run: (§2)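 Single-concentration selectivity screen at 0.1 μM against a panel of 76 protein kinases. Each kinase was run at an ATP level approximating its Km for ATP. Output is mean residual activity as % of the control assay without compound, n = 3 ± SD.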

[3] = target: T1, Serine/threonine-protein kinase 3 (Homo sapiens) (UniProt Q13188); test: Inhibition of MST2 assessed as residual activity at 0.1 uM by Cherenkov counting relative to control in presence of 20 uM ATP; how it was run: as §2
T1 sequence (whole entry): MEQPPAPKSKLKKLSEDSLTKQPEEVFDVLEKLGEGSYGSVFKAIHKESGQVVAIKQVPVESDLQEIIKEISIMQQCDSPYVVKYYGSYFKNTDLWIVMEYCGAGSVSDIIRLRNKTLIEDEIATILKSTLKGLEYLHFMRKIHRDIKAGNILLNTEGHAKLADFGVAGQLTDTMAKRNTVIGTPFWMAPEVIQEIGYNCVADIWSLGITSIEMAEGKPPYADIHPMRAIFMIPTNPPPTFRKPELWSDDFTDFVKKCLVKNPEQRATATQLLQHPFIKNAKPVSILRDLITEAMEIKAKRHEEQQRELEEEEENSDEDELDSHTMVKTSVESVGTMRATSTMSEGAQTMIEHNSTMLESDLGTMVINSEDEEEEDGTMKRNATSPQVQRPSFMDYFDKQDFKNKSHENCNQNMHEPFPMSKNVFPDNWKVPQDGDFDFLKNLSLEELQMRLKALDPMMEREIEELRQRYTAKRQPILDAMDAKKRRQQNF

[4] = Inhibition of VEGFR assessed as residual activity at 0.1 uM by Cherenkov counting relative to control in presence of 20 uM ATP; how it was run: as §1
[5] = target: T2, Dual specificity tyrosine-phosphorylation-regulated kinase 2 (Homo sapiens) (UniProt Q92630); test: Inhibition of DYRK2 assessed as residual activity at 10 uM by Cherenkov counting relative to control in presence of 50 uM ATP
T2 sequence (whole entry): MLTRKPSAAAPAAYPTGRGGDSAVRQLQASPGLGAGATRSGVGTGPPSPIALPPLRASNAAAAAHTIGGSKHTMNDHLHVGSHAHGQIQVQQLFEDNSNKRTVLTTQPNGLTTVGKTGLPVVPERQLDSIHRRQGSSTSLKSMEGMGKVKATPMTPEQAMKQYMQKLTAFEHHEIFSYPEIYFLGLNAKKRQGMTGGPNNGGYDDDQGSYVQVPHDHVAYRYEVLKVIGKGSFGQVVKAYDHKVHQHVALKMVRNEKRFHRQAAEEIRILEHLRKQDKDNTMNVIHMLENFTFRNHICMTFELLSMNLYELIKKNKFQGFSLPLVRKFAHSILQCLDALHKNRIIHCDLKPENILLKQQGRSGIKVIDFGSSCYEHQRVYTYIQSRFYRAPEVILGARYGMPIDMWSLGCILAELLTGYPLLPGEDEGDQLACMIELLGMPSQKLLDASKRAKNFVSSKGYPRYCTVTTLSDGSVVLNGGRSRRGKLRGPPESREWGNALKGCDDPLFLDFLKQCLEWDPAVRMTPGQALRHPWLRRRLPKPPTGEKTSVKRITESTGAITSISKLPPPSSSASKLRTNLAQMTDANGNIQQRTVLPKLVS
How it was run: (§3)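 Single-point profiling at 10 µM in a panel of 78 protein kinases. Kinase activity is expressed as a percentage relative to control assays without compound.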

[6] = target: Serine/threonine-protein kinase PAK 6 (Homo sapiens) (UniProt Q9NQU5); test: Inhibition of PAK6 assessed as residual activity at 10 uM by Cherenkov counting relative to control in presence of 20 uM ATP
[7] = target: Tyrosine-protein kinase SYK (Homo sapiens) (UniProt P43405); test: Inhibition of SYK assessed as residual activity at 10 uM by Cherenkov counting relative to control in presence of 20 uM ATP
How it was run: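 Single-concentration profiling at 10 μM in a 78-kinase panel. Kinase activity is expressed as a percentage of control assays run without compound.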

[8] = target: T3, Serine/threonine-protein kinase BRSK2 (Homo sapiens) (UniProt Q8IWQ3); test: Inhibition of BRSK2 assessed as residual activity at 10 uM by Cherenkov counting relative to control in presence of 50 uM ATP; how it was run: as §3
T3 sequence (whole entry): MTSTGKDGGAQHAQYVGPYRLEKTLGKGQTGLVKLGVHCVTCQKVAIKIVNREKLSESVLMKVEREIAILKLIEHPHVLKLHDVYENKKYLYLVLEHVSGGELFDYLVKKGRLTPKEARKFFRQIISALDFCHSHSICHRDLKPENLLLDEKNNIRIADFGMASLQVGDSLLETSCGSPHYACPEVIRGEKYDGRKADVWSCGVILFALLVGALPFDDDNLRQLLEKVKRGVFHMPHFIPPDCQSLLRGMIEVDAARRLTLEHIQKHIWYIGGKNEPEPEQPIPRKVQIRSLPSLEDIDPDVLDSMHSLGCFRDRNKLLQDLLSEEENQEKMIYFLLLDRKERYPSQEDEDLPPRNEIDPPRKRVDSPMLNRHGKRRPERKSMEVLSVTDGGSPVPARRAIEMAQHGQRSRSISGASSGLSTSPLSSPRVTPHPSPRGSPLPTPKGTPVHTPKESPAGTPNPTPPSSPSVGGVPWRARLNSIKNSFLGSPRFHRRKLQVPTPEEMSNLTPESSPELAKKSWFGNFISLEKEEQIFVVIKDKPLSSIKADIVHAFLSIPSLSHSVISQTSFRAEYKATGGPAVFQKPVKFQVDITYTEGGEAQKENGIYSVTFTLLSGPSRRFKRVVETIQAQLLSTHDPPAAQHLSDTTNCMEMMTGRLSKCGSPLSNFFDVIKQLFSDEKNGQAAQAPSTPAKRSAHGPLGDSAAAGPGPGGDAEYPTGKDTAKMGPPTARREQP

Sequence of Serine/threonine-protein kinase 26 (Homo sapiens) (Q9P289 2-416 limits assumed): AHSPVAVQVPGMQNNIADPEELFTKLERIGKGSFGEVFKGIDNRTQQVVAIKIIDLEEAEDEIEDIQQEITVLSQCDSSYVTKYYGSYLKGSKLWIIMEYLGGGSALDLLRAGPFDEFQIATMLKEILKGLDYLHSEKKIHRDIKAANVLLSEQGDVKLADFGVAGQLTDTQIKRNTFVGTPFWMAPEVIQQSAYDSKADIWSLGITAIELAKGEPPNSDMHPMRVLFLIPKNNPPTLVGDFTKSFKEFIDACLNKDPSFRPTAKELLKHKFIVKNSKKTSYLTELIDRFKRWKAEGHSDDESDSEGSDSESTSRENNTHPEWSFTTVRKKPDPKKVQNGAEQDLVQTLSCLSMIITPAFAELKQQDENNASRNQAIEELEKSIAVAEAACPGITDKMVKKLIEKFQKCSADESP
Sequence of Serine/threonine-protein kinase PAK 6 (Homo sapiens) (Q9NQU5 whole entry, looked up): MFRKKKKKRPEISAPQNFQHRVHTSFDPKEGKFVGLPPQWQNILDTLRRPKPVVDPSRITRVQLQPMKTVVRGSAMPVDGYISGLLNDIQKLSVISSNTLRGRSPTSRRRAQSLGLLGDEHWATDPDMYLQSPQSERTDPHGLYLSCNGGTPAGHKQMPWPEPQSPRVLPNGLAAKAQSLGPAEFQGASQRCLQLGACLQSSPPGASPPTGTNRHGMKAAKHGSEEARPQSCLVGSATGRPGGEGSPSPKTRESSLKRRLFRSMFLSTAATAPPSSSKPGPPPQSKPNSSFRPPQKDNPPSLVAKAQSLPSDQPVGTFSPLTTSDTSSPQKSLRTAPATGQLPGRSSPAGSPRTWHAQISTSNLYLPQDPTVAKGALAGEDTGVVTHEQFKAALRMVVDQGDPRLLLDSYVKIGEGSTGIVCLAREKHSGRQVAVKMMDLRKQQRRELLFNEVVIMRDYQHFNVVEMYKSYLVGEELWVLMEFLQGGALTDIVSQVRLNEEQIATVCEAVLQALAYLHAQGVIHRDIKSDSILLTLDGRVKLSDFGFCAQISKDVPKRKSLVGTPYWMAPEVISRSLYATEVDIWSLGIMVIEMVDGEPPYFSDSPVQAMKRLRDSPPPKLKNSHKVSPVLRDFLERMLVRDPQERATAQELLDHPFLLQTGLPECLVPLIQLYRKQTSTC

Compound | Activity [1] [%] | Activity [2] [%] | Activity [3] [%] | Activity [4] [%] | Activity [5] [%] | Activity [6] [%] | Activity [7] [%] | Activity [8] [%]
COc1ccc(/C=C/C(=O)Nc2cc(-c3[nH]c(SC)nc3-c3ccc(F)cc3)ccn2)c(OC)c1 | 110 | 90 | 97 | 33 | – | – | – | –
COc1ccc(/C=C/C(=O)Nc2cc(-c3[nH]c([S+](C)[O-])nc3-c3ccc(F)cc3)ccn2)c(OC)c1 (stereo unspecified) | 103 | 86 | 112 | 46 | – | – | – | –
CC(C)c1onc(-c2ccc(F)cc2)c1-c1ccncc1 | – | – | – | – | 101 | 100 | 131 | 87
CC(C)c1noc(-c2ccc(F)cc2)c1-c1ccncc1 | – | – | – | – | 104 | 102 | 114 | 93
